The source made the active and inactive calls. The rule behind the calls is not given here.
How the values were obtained:
[1] = test system: Human immunodeficiency virus 2; assay: Antiviral activity against HIV2 CDC310319 isolate infected in human PBMC assessed as inhibition of virus production after 5 days by Lenti-RT activity assay; type: functional, organism-based; details: Human immunodeficiency virus 2, 120 h
Method in brief: (§1)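 PBMCs were stimulated with PHA (5 μg/ml) for 3 days, then kept in 20% FBS medium with IL-2 (50 U/ml). Cells were infected 1 h with 50–100 pg RNA virus, washed twice, and given half-log PI dilutions (DMSO 1% final) in triplicate. After 5 days at 37°C, supernatant RT was read versus infected control. EC50 by nonlinear regression, mean of three experiments.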

[2] = test system: Human immunodeficiency virus 1; assay: Antiviral activity against HIV1 NL4-3 infected in human MT4 cells assessed as reduction in virus-induced cytopathic effect after 5 days by MTT assay; type: functional, organism-based; details: Human immunodeficiency virus 1, NL4-3, MT4, 120 h
Method in brief: (§2)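 MT4 cells were infected 1 h with 50–100 pg RNA virus, washed twice, and exposed in triplicate to half-log PI dilutions (DMSO 1% final) for 5 days at 37°C. Cell viability was read by MTT: 4 h, SDS/HCl lysis overnight, OD at 570/650 nm. Cytopathic-effect reduction was scaled between infected and uninfected controls. EC50 by nonlinear regression, mean of three experiments.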

[3] = test system: Human immunodeficiency virus 2; assay: Antiviral activity against HIV2 MS infected in human MT4 cells assessed as reduction in virus-induced cytopathic effect after 5 days by MTT assay; type: functional, organism-based; details: Human immunodeficiency virus 2, MT4, 120 h; method in brief: as §2
[4] = test system: Human immunodeficiency virus 2; assay: Antiviral activity against HIV2 CBL-23 infected in human PBMC assessed as inhibition of virus production after 5 days by Lenti-RT activity assay; type: functional, organism-based; details: Human immunodeficiency virus 2, CBL-23, 120 h; method in brief: as §1
[5] = test system: Human immunodeficiency virus 2; assay: Antiviral activity against HIV2 ROD with protease V47A mutation infected in human CEM cells assessed as inhibition of virus production after 7 days by Lenti-RT activity assay; type: functional, organism-based; details: Human immunodeficiency virus 2, ROD, CCRF-CEM, 168 h
Method in brief: (§3)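 Protease mutant clones of HIV-2ROD came from site-directed mutagenesis of pSL-3, with stocks made by 293T transfection. CEM174 cells were infected with 100 pg RT of virus for 2 h at 37°C, washed, and seeded at 2 × 10^5 cells/ml. PI was added as 1:4 serial dilutions, 1% DMSO final, and incubated 7 days. Supernatant RT was read, in triplicate. EC50 came from nonlinear regression, and fold-change is mutant EC50 divided by HIV-2ROD EC50.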

[6] = test system: Human immunodeficiency virus 2; assay: Antiviral activity against HIV2 ROD with protease G17N mutation infected in human CEM cells assessed as inhibition of virus production after 7 days by Lenti-RT activity assay; type: functional, organism-based; details: Human immunodeficiency virus 2, ROD, CCRF-CEM, 168 h; method in brief: as §3
[7] = (§4) Ratio of EC50 for HIV2 CBL-23 infected in human PBMC to EC50 for HIV1 NL4-3 infected in human MT4 cells; type: functional
[8] = (§5) Ratio of EC50 for HIV2 CDC310319 infected in human PBMC to EC50 for HIV1 NL4-3 infected in human MT4 cells; type: functional
[9] = test system: Human immunodeficiency virus 2; assay: Ratio of EC50 for HIV2 ROD with protease G17N mutation to EC50 for wild type HIV2 ROD; type: functional; method in brief: as §3
[10] = test system: Human immunodeficiency virus 2; assay: Ratio of EC50 for HIV2 ROD with protease V47A mutation to EC50 for wild type HIV2 ROD; type: functional; method in brief: as §3
[11] = test system: Human immunodeficiency virus 2; assay: Ratio of EC50 for HIV2 ROD with protease G17N/V47A mutation to EC50 for wild type HIV2 ROD; type: functional; method in brief: as §3
[12] = (§6) Ratio of EC50 for HIV2 MS to EC50 for HIV1 NL4-3 infected in human MT4 cells; type: functional
[13] = test system: Human immunodeficiency virus 2; assay: Antiviral activity against wild type HIV2 ROD infected in human CEM cells assessed as inhibition of virus production after 7 days by Lenti-RT activity assay; type: functional, organism-based; details: Human immunodeficiency virus 2, ROD, CCRF-CEM, 168 h
[14] = test system: Human immunodeficiency virus 2; assay: Antiviral activity against HIV2 ROD with protease G17N/V47A mutation infected in human CEM cells assessed as inhibition of virus production after 7 days by Lenti-RT activity assay; type: functional, organism-based; details: Human immunodeficiency virus 2, ROD, CCRF-CEM, 168 h; method in brief: as §3
PBMC [15] = assay: as §4; type: functional
PBMC [16] = assay: as §5; type: functional
MT4 = assay: as §6; type: functional
[17] = test system: Human immunodeficiency virus 2; assay: Ratio of EC50 for HIV2 MS infected in human MT4 cells after 18 passages to EC50 for HIV2 MS infected in human MT4 cells; type: functional
[18] = test system: Human immunodeficiency virus 2; assay: Antiviral activity against HIV2 MS infected in human PBMC cells assessed as inhibition of virus production after 5 days by Lenti-RT activity assay; type: functional, organism-based; details: Human immunodeficiency virus 2, PBMC, 120 h
Method in brief: (§7)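 Infection used 50 to 100 pg RNA for 1 h, followed by two washes. MT4 cells or PHA-stimulated, IL-2-maintained PBMCs were then exposed to half-log PI dilutions in triplicate, with 1% DMSO final. Incubation was 5 days at 37°C. Day-5 supernatant RT was read by Lenti-RT assay. EC50 came from nonlinear regression, as the mean of three independent experiments.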

[19] = test system: Human immunodeficiency virus 1; assay: Antiviral activity against HIV1 NL4-3 infected in human PBMC cells assessed as inhibition of virus production after 5 days by Lenti-RT activity assay; type: functional, organism-based; method in brief: as §1
[20] = test system: Human immunodeficiency virus 2; assay: Antiviral activity against HIV2 MS infected in human MT4 cells assessed as inhibition of virus production after 5 days by Lenti-RT activity assay; type: functional, organism-based; details: Human immunodeficiency virus 2, MT4, 120 h; method in brief: as §7
[21] = test system: Human immunodeficiency virus 1; assay: Antiviral activity against HIV1 NL4-3 infected in human MT4 cells assessed as inhibition of virus production after 5 days by Lenti-RT activity assay; type: functional, organism-based
Method in brief: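 HIV-1 NL4-3 in MT4 cells (RPMI 1640, 10% FBS) was adsorbed 1 h at 50–100 pg RNA and washed twice. PI in DMSO (1% final) was added in half-log dilutions, in triplicate. After 5 days at 37°C, supernatant RT was measured and expressed relative to infected untreated control. EC50 came from nonlinear regression, as the mean of three independent experiments.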

[22] = test system: Human immunodeficiency virus 2; assay: Antiviral activity against HIV2 MS infected in human MT4 cells […] after 1 passage; type: functional, organism-based; details: Human immunodeficiency virus 2, MT4
[23] = test system: Human immunodeficiency virus 2; assay: Antiviral activity against HIV2 MS infected in human MT4 cells […] after 18 passages; type: functional, organism-based; details: Human immunodeficiency virus 2, MT4
[24] = test system: Human immunodeficiency virus 2; assay: Ratio of EC50 for HIV2 MS infected in human MT4 cells after 1 passage to EC50 for HIV2 MS infected in human MT4 cells; type: functional
[25] = test system: Human immunodeficiency virus 1; assay: Antiviral activity against HIV1 in presence of 50% human serum; type: functional, organism-based

Compound | EC50 [1] | EC50 [2] | EC50 [3] | EC50 [4] | EC50 [5] | EC50 [6] | Ratio EC50 [7] | Ratio EC50 [8] | Ratio EC50 [9] | Ratio EC50 [10] | Ratio EC50 [11] | Ratio EC50 [12] | EC50 [13] | EC50 [14] | further results
Cc1c(O)cccc1C(=O)N[C@@H](CSc1ccccc1)[C@H](O)CN1C[C@H]2CCCC[C@H]2C[C@H]1C(=O)NC(C)(C)C [NELFINAVIR] | 389 nM | 18 nM | 48 nM | 83 nM | 177 nM | 199 nM | 4.6 | 21.6 | 0.7 | 0.6 | 0.4 | 2.7 | 281 nM | 100 nM | –
CC(C)CN(C[C@@H](O)[C@H](Cc1ccccc1)NC(=O)O[C@H]1CCOC1)S(=O)(=O)c1ccc(N)cc1 [AMPRENAVIR] | 674 nM | 72 nM | 900 nM | 939 nM | 630 nM | 583 nM | – | – | 0.7 | 0.7 | 0.5 | – | 855 nM | 404 nM | Ratio EC50 (PBMC [15]): 13; Ratio EC50 (PBMC [16]): 9.2; Ratio EC50 (MT4): 12.5
CC(C)(C)NC(=O)[C@@H]1CN(Cc2cccnc2)CCN1C[C@@H](O)C[C@@H](Cc1ccccc1)C(=O)N[C@H]1c2ccccc2C[C@H]1O.O [INDINAVIR] | 108 nM | 38 nM | 22 nM | 33 nM | 34 nM | 52 nM | 0.8 | 2.6 | 0.8 | 0.5 | 0.5 | 0.5 | 65 nM | 24 nM | –
Cc1cccc(C)c1OCC(=O)N[C@@H](Cc1ccccc1)[C@@H](O)C[C@H](Cc1ccccc1)NC(=O)[C@H](C(C)C)N1CCCNC1=O [LOPINAVIR] | 180 nM | 18 nM | 15 nM | 12 nM | 340 nM | 28 nM | 0.7 | 10 | 0.8 | 9.7 | 7.4 | 0.8 | 35 nM | 260 nM | Ratio EC50 [17]: 34; EC50 [18]: 15 nM; Activity [19]: Active; EC50 [20]: 6 nM; Activity [21]: Active; EC50 [22]: 15 nM; EC50 [23]: 515 nM; Ratio EC50 [24]: 1
CC(C)c1nc(CN(C)C(=O)N[C@H](C(=O)N[C@@H](Cc2ccccc2)C[C@H](O)[C@H](Cc2ccccc2)NC(=O)OCc2cncs2)C(C)C)cs1 [RITONAVIR] | 665 nM | 46 nM | 349 nM | 514 nM | 115 nM | 310 nM | 11.2 | 14.5 | 0.7 | 0.3 | 0.2 | 7.6 | 421 nM | 84 nM | EC50 [25]: 100 nM
CC(C)CN(C[C@@H](O)[C@H](Cc1ccccc1)NC(=O)O[C@H]1CO[C@H]2OCC[C@H]21)S(=O)(=O)c1ccc(N)cc1 [DARUNAVIR] | 155 nM | 12 nM | – | 83 nM | 10 nM | 6 nM | 6.9 | 12.9 | 0.7 | 1.1 | 0.9 | – | 9 nM | 8 nM | –
CC(C)(C)NC(=O)[C@@H]1C[C@@H]2CCCC[C@@H]2CN1C[C@@H](O)[C@H](Cc1ccccc1)NC(=O)[C@H](CC(N)=O)NC(=O)c1ccc2ccccc2n1 [SAQUINAVIR] | 68 nM | 12 nM | 5 nM | 8 nM | 0.2 nM | 2.2 nM | 0.7 | 5.7 | 0.6 | 0.1 | 0.1 | 0.4 | 3.6 nM | 0.2 nM | –
COC(=O)N[C@H](C(=O)N[C@@H](Cc1ccccc1)[C@@H](O)CN(Cc1ccc(-c2ccccn2)cc1)NC(=O)[C@@H](NC(=O)OC)C(C)(C)C)C(C)(C)C [ATAZANAVIR] | 110 nM | 5 nM | 20 nM | 39 nM | 5 nM | 20 nM | 7.8 | 22 | 0.6 | 0.1 | 0.1 | 4 | 34 nM | 3 nM | –
